Measurements from ChEMBL document CHEMBL1152658, “Antioxidant activity of benzoxazolinonic and benzothiazolinonic derivatives in the LDL oxidation model” (2009).
Activity calls are given as the source filed them. The calls are words filed in the database; no cut-off is given here.

Experiments:
[1] = Inhibition of CuSO4-induced human LDL oxidation assessed as ratio of length of lag phase of conjugated diene formation in presence of compound to untreated control at 100 uM measured every 10 mins for 8 hrs by spectrophotometry; assay type: functional
Outline: (§1)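 Human LDL taken from fasting normolipidemic volunteers by sequential NaBr density ultracentrifugation (1.019–1.063 g/mL), protein measured by Peterson method. Oxidation started with 16.6 µM CuSO4 or 2 mM AAPH, compound at 1–100 µM. Conjugated dienes read at 234 nm every 10 min for 8 h at 30 °C. R = lag phase with compound / lag phase without compound.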

[2] = Inhibition of CuSO4-induced human LDL oxidation assessed as ratio of length of lag phase of conjugated diene formation in presence of compound to untreated control at 10 uM measured every 10 mins for 8 hrs by spectrophotometry; assay type: functional; outline: as §1
[3] = Inhibition of CuSO4-induced human LDL oxidation assessed as ratio of length of lag phase of conjugated diene formation in presence of compound to untreated control at 5 uM measured every 10 mins for 8 hrs by spectrophotometry; assay type: functional; outline: as §1
[4] = Inhibition of AAPH-induced human LDL oxidation assessed as ratio of length of lag phase of conjugated diene formation in presence of compound to untreated control at 5 uM measured every 10 mins for 8 hrs by spectrophotometry; assay type: functional; outline: as §1
[5] = Inhibition of CuSO4-induced human LDL oxidation assessed as length of lag phase of conjugated diene formation measured every 10 mins for 8 hrs by spectrophotometry; assay type: functional
Outline: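 Human LDL (NaBr density ultracentrifugation, 1.019–1.063 g/mL) oxidized with 16.6 µM CuSO4 at 30 °C. Diene conjugation followed at 234 nm every 10 min for 8 h. Lag-phase length taken from the kinetic curves.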

[6] = Cytoprotective activity against minimally oxidized LDL-induced cytotoxicity in BAEC assessed as LDH release at 10 uM treated for 24 hrs before mO-LDL challenge measured after 16 hrs by spectrometry; assay type: functional, Bos taurus
Outline: (§2)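 BAECs (primary, bovine aorta) in DMEM with 10% newborn calf serum, glutamine, penicillin. Pretreated 24 h with drug in methanol (final 10 µM), then 16 h at 37 °C with drug plus native LDL or mO-LDL at 100 µg/mL (mO-LDL from LDL incubated at 30 °C without oxidant). Medium LDH read spectrometrically by NAD reduction, expressed as % of total LDH released by 0.1% Triton X-100; mean (SD) of two incubations in triplicate.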

BAEC [7] = assay: Cytoprotective activity against LDL-induced cytotoxicity in BAEC assessed as decrease in LDH release at 10 uM treated for 24 hrs before LDL challenge measured after 16 hrs by spectrometry; assay type: functional; settings: Bos taurus; outline: as §2
BAEC [8] = assay: Cytoprotective activity against minimally oxidized LDL-induced cytotoxicity in BAEC assessed as decrease in number of detached and shrunk cells at 10 uM treated for 24 hrs before mO-LDL challenge measured after 16 hrs by spectrometry; assay type: functional, cell-based; settings: Bos taurus
Outline: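 BAECs pretreated 24 h with drug (final 10 µM in methanol), then exposed 16 h at 37 °C to mO-LDL (100 µg protein/mL, air-oxidized LDL) with drug. Cells examined for morphology: contraction, cytoplasmic ramification, rounding and detachment from wells.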

[9] = Cytoprotective activity against minimally oxidized LDL-induced cytotoxicity in BAEC assessed as cell vitality at 10 uM treated for 24 hrs before mO-LDL challenge measured after 16 hrs by MTT assay; assay type: functional, Bos taurus
Outline: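 Primary bovine aortic endothelial cells grown in DMEM with 10% newborn calf serum, glutamine and penicillin. Pretreated 24 h with drug in methanol, then 16 h at 37 °C with air-oxidized LDL (100 µg protein/mL, made by incubating LDL at 30 °C without CuSO4 or AAPH) plus drug (final 10 µM). MTT (5 mg solution in PBS) added for 5 h. Formazan dissolved in dimethylformamide, A590 read, expressed as % of control wells.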

SMILES | Ratio [1] | Ratio [2] | Ratio [3] | Ratio [4] | Activity [5] | Activity [6] [%] | Activity (BAEC [7]) | Activity (BAEC [8]) | Activity [9] [%]
CCCN1CCc2cc3oc(=O)n(C)c3cc2C1c1cccc(O)c1 (stereo not given) | > 5 | > 5 | 2.5 | 2.4 | Dose-dependent effect | 13.5 | inactive | Active | 90
CCCN1CCc2cc(O)c(NC)cc2C1c1cccc(O)c1 (stereo not given) | – | – | – | – | – | 14.1 | inactive | Active | 90
CCCCCCCCCN1CCc2cc3oc(=O)n(C)c3cc2C1c1cccc(OC)c1 (stereo not given) | > 5 | 3.8 | 1.7 | – | Dose-dependent effect | – | inactive | Active | 90
CCCN1CCc2cc3oc(=O)n(C)c3cc2C1c1cccc(OC)c1 (stereo not given) | > 5 | 3.3 | 1.5 | – | Dose-dependent effect | – | inactive | Active | 90
CCCN1CCc2cc3sc(=O)n(C)c3cc2C1c1cccc(OC)c1 (stereo not given) | > 5 | > 5 | 2.1 | 1.9 | Dose-dependent effect | 14.6 | inactive | Active | 90
COc1ccc2[nH]c(=O)oc2c1 [COIXOL] | 1.5 | – | – | – | Dose-dependent effect | – | inactive | – | 90
CCCN1CCc2cc(O)c(NC)cc2C1c1cccc(OC)c1 (stereo not given) | > 5 | > 5 | 3.2 | 3.3 | Dose-dependent effect | 13.2 | inactive | Active | 90
COc1ccc2[nH]cc(CCNC(C)=O)c2c1 [MELATONIN] | 1.5 | – | – | – | Dose-dependent effect | – | inactive | Active | 90
COc1cccc(C2=NCCc3cc4oc(=O)n(C)c4cc32)c1 | > 5 | 1.8 | 1 | – | Dose-dependent effect | – | inactive | Active | 90
COc1cccc(C2NCCc3cc4sc(=O)n(C)c4cc32)c1 (stereo not given) | > 5 | > 5 | 2.1 | 2 | Dose-dependent effect | 14.5 | inactive | Active | 90
COc1cccc(C2=NCCc3cc4sc(=O)n(C)c4cc32)c1 | > 5 | > 5 | 2.5 | 2.5 | Dose-dependent effect | 14.12 | inactive | Active | 90
CCCN1CCc2c([nH]c3ccc(CC)cc23)C1c1cccc(OC)c1.Cl (stereo not given) | > 5 | > 5 | 1.6 | 1.5 | Dose-dependent effect | 15.32 | inactive | Active | 90
COc1cccc(C2NCCc3cc4oc(=O)n(C)c4cc32)c1 (stereo not given) | > 5 | 1.8 | 1 | – | Dose-dependent effect | – | inactive | Active | 90
